# Activity calls are given as the source filed them. The calls are words filed in the database; no cut-off is given here.
# Columns and labels:
# HeLa [1] = experiment: Cytotoxicity against human HeLa cells assessed as reduction in cell viability incubated for 72 hrs under normoxia condition by MTT assay; type: cell-based
# Outline: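 HeLa cells, 5 × 10^3 per well, exposed 72 h at 37 °C in RPMI-1640 to a range of concentrations (compounds from 10 mM DMSO stocks). MTT (5 mg/mL in PBS) added for a further 2 h, formazan dissolved in DMSO, absorbance read at 595 nm. IC50 taken from semilogarithmic dose–response plots. Top concentration capped at 10 or 30 μM where solubility was poor.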
# [2] = Solubility of the compound; type: physicochemical
# HeLa [3] = experiment: Inhibition of hypoxia-induced HIF1alpha accumulation in human HeLa cells at 1 to 30 uM incubated for 12 hrs under 1% O2 condition by Western blot analysis; type: functional, cell-based
# Outline: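 Lysates separated by SDS-PAGE, blotted to PVDF and probed with anti-HIF-1α and anti-tubulin antibodies. Detection used HRP-conjugated secondary antibody and chemiluminescent imaging.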
# HeLa [4] = experiment: Effect on HIF1alpha mRNA level in human HeLa cells at 30 uM incubated for 12 hrs under 1% O2 condition by qRT-PCR analysis; type: functional, cell-based
# Outline: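 HeLa cells, 1 × 10^6 per well, held 12 h with or without compound under normoxia or hypoxia. Total RNA extracted with a column kit. 1.0 µg RNA reverse transcribed with random primers, dNTPs and M-MLV at 40 °C for 50 min, then HIF-1α mRNA measured by RT-PCR.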
# [5] = biological target: Luciferin 4-monooxygenase (Photinus pyralis) (UniProt P08659); experiment: Inhibition of recombinant firefly luciferase at 1 uM incubated for 10 mins at 37 degree C by luminometric method
# Sequence of Luciferin 4-monooxygenase (Photinus pyralis) (P08659 whole entry): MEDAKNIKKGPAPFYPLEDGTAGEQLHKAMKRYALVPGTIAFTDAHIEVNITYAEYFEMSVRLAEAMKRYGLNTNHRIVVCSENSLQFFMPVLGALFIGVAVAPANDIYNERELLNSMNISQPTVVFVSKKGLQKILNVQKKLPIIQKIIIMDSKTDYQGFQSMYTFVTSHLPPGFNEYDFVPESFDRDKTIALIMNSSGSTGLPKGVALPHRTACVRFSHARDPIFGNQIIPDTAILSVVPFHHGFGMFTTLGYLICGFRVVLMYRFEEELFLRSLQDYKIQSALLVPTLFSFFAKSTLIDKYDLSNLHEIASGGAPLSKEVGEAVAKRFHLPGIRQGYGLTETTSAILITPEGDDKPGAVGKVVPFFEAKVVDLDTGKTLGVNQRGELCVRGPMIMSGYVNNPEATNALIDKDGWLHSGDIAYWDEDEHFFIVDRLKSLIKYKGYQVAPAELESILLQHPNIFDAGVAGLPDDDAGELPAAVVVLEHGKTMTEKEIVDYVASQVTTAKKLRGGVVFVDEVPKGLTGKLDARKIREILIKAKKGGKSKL
# Outline: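 Recombinant firefly luciferase (20 ng/µL stock in PBS) mixed with compound in DMSO/PBS and incubated 10 min at 37 °C. Luciferase assay reagent was then added and light emission read on a luminometer. Compound tested at 1 μM.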
solubility [2],inhibition [5],Compound,IC50 (HeLa [1]),inhibition (HeLa [3]),Activity (HeLa [4])
> 30 µM,–,Cc1nn(-c2ccccc2)c2c1-c1ccccc1C2=O,> 30 µM,–,–
> 10 µM,inactive,Cc1ccc(-n2ncc3c2C(=O)c2ccccc2-3)cc1,> 10 µM,Active,inactive
> 30 µM,–,O=C1c2ccccc2-c2cn[nH]c21,> 30 µM,–,–
> 10 µM,Active,COc1ccc(-n2ncc3c2C(=O)c2ccccc2-3)cc1,> 10 µM,–,–

# More lines, now with the values behind:
Compound,solubility [2],inhibition [5],IC50 (HeLa [1]),inhibition (HeLa [3]),Activity (HeLa [4])
O=C1c2ccccc2-c2cnn(-c3ccc(C(F)(F)F)cc3)c21,–,–,> 100 µM,–,–
O=C1c2ccccc2-c2cnn(-c3ccc(O)cc3)c21,–,–,2.2 µM,–,–
O=C1c2ncccc2-c2cnn(-c3ccccc3)c21,–,–,52 µM,–,–
Cn1ncc2c1C(=O)c1ccccc1-2,–,–,49 µM,–,–
O=C1c2ccccc2-c2cnn(-c3ccccc3)c21,> 10 µM,–,> 10 µM,–,–
OCc1ccc(-c2nn(Cc3ccccc3)c3ccccc23)o1,–,–,56 µM,–,–
